A word on the CC50: it is the concentration at which the toxic effect on the cells reaches its halfway point.

We go through eight molecules from PubChem BioAssay AID504769 (Southern Research Specialized Biocontainment Screening …, 2011).

The subject of the experiment is Bladder 5637 cells viability, CellTiter-Glo, 72 h. Put plainly: viability loss in 5637 carcinoma cells – cell-based, set 2, cytotoxicity control for bacterial capsule biogenesis inhibitors, dose response (AID 504769). A digest of the protocol:
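Measured by: CellTiter-Glo luminescence for cell viability; Material: bladder carcinoma 5637 cell line; Compound: Eight-point series, 300 µM down to 2.3 µM; Timing: 72 h compound exposure; Benchmarks: Hyamine toxic control, untreated cell control.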

As to `O=C(Nc1nc2c(F)cc(F)cc2s1)c1ccncc1`, the CC50 is 71.8 µM. To `O=C(Nc1nc2ccccc2s1)c1ccncc1` belongs 104 µM; to `O=C(Nc1nc2ccc(F)cc2s1)c1ccccn1`, 3.32 µM; to `O=C(Nc1nc2c(F)cccc2s1)c1ccccn1`, 2.56 µM.

Take `Cc1cc(C)c2nc(NC(=O)c3ccccn3)sc2c1`: the CC50 was 6.19 µM. To `O=C(Nc1nc2c(Cl)cc(Cl)cc2s1)c1ccccn1` belongs 3.55 µM; to `O=C(Nc1nc2ccccc2s1)c1cccnc1`, 129 µM.

Regarding `O=C(Nc1nc2c(F)cc(F)cc2s1)c1ccccc1`, the CC50 is 30.9 µM.
